Assays:
P2Y purinoceptor 1 [1] = biological target: T1, P2Y purinoceptor 1 (Meleagris gallopavo, UniProt P49652); experiment: Agonistic activity for P2Y purinoceptor 1 of turkey erythrocyte membranes; type: functional
Procedure, shortened: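 [³H]myoinositol-labeled washed turkey erythrocytes (18–24 h, 37 °C), membranes made by hypotonic lysis; phospholipase C measured as total [³H]inositol phosphates (ion-exchange) after 5 min at 30 °C with GTPγS, pH 7.0 Hepes medium. EC50 from four-parameter logistic fit; at least three experiments with different membrane preparations, duplicate assays.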

P2Y purinoceptor 1 [2] = biological target: T1, P2Y purinoceptor 1; experiment: Compound was evaluated for its agonistic activity towards P2Y purinoceptor 1 in turkey erythrocyte membranes; NE=No effect; type: functional, cell membranes
Procedure, shortened: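 Turkey erythrocytes labeled 18–24 h at 37 °C with 2-[3H]myoinositol in inositol-free DMEM, then lysed in hypotonic buffer (5 mM sodium phosphate pH 7.4, 5 mM MgCl2, 1 mM EGTA) to make membranes. Phospholipase C was assayed with GTPγS and graded nucleotide concentrations at 30 °C for 5 min, pH 7.0 Hepes medium. Total [3H]inositol phosphates were measured by ion-exchange chromatography. EC50 came from four-parameter logistic fits, ≥3 experiments on separate membrane preparations, duplicate assays.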

T1 sequence (P49652 whole entry): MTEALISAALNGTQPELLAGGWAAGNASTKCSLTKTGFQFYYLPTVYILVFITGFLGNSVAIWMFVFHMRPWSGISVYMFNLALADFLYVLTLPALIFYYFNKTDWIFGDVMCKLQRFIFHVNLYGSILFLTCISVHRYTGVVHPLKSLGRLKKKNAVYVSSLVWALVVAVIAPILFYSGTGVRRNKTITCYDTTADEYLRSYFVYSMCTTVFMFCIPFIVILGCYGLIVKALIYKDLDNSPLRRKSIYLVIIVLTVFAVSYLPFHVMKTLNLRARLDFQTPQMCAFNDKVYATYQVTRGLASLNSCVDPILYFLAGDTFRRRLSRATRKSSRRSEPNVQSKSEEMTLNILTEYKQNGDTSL

Row | SMILES | EC50 (P2Y purinoceptor 1 [1]) | EC50 (P2Y purinoceptor 1 [2])
1 | Nc1nc(SCCc2ccc([N+](=O)[O-])cc2)nc2c1ncn2[C@@H]1O[C@H](COP(O)(=S)OP(=O)(O)OP(=O)(O)O)[C@@H](O)[C@H]1O (stereo in doubt; 5bB) | 890 nM | 
2 | Nc1ncnc2c1ncn2[C@@H]1O[C@H](COP(=O)(O)OP(=O)(O)OP(=O)(O)O)[C@@H](O)[C@H]1O [ADENOSINE TRIPHOSPHATE] | 6350 nM | 
3 | CCCCCCSc1nc(N)c2ncn(C3O[C@H](COP(=O)(O)OP(=O)(O)OP(=O)(O)O)[C@@H](O)[C@H]3O)c2n1 (stereo partly drawn) | 10 nM | 
4 | Nc1ncnc2c1ncn2[C@@H]1O[C@H](COP(O)(O)=S)[C@@H](O)[C@H]1O |  | Not Active
5 | CCCCCCSc1nc(N)c2ncn(C3O[C@H](COP(O)(O)=S)[C@@H](O)[C@H]3O)c2n1 (stereo partly drawn) | 2790 nM | 
6 | CCCCCCSc1nc(N)c2ncn([C@@H]3O[C@H](COP(=O)(O)O)[C@@H](O)[C@H]3O)c2n1 | 60 nM | 
7 | Nc1nc(SCCc2ccc([N+](=O)[O-])cc2)nc2c1ncn2[C@@H]1O[C@H](COP(O)(=S)OP(=O)(O)OP(=O)(O)O)[C@@H](O)[C@H]1O (stereo in doubt; 5bA) | 510 nM | 
8 | Nc1ncnc2c1ncn2C1O[C@H](COP(O)(=S)OP(=O)(O)OP(=O)(O)O)[C@@H](O)[C@H]1O (stereo partly drawn) | 6280 nM | 

Further lines, with some results ahead:

Row | EC50 (P2Y purinoceptor 1 [1]) | SMILES | EC50 (P2Y purinoceptor 1 [2])
9 | 12 nM | Nc1nc(SCCc2ccc([N+](=O)[O-])cc2)nc2c1ncn2C1O[C@H](COP(=O)(O)OP(=O)(O)OP(=O)(O)O)[C@@H](O)[C@H]1O (stereo partly drawn) | 
10 | 3000 nM | Nc1nc(SCCc2ccc([N+](=O)[O-])cc2)nc2c1ncn2C1O[C@H](COP(=O)(O)O)[C@@H](O)[C@H]1O (stereo partly drawn) | 
11 | 21 nM | CCCCCCSc1nc(N)c2ncn([C@@H]3O[C@H](COP(O)(=S)OP(=O)(O)OP(=O)(O)O)[C@@H](O)[C@H]3O)c2n1 (stereo in doubt; 5aB) | 
12 | 17 nM | CCCCCCSc1nc(N)c2ncn([C@@H]3O[C@H](COP(O)(=S)OP(=O)(O)OP(=O)(O)O)[C@@H](O)[C@H]3O)c2n1 (stereo in doubt; 5aA) | 
13 | 2360 nM | Nc1nc(SCCc2ccc([N+](=O)[O-])cc2)nc2c1ncn2[C@@H]1O[C@H](COP(O)(O)=S)[C@@H](O)[C@H]1O | 
